Each molecule was assayed on T1, A0A140T8K0. Conditions: stereoisomer not certain.
T1 sequence (whole entry): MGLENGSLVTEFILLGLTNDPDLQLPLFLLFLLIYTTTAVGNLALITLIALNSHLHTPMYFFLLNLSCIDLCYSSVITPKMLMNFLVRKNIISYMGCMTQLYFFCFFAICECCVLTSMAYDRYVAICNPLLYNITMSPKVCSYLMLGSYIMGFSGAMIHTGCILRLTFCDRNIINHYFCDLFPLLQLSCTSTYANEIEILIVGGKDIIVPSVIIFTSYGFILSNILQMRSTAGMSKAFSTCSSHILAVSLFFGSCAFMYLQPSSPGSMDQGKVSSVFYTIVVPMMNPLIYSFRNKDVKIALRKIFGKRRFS
In short: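 Each entry records the cell line, G-protein, co-transfected protein and tags used. Methods varied with the source, often transient luciferase assays in mammalian cell lines. A receptor–molecule pair is called responsive (active) if the original authors judged its signal statistically different from baseline and non-responsive (inactive) otherwise.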
In the case of `C=C(C)C1CCC(C)C(O)C1` (centres undefined), the “odorant receptor agonist call” value is reported as “inactive”.
With `CCCCCCCOC(=O)C(C)C` the “odorant receptor agonist call” value was “inactive”.
With `CSSCc1ccco1` the “odorant receptor agonist call” value was “inactive”.
In the case of `COc1nccnc1C`, the “odorant receptor agonist call” value is reported as “inactive”.
For `CCCCCCCCCCOC(C)=O`, the “odorant receptor agonist call” value was “inactive”.
`CC1(C)CC(=O)CC(=O)C1` was tested, and the “odorant receptor agonist call” value was “inactive”.
In the case of `CCOC(=O)C(C)CC` (centres undefined), the “odorant receptor agonist call” value is reported as “inactive”.
For `CCCCCCCCCCCO`, the “odorant receptor agonist call” value was “inactive”.
For `O=C([O-])CCCCCCCC(=O)[O-].[H+].[H+]`, the “odorant receptor agonist call” value was “inactive”.
In the case of `CCCCCCCCC=CC=O`, the “odorant receptor agonist call” value is reported as “inactive”.
`CC(=O)OCCc1ccccc1` was tested, and the “odorant receptor agonist call” value was “inactive”.
In the case of `O=C(O)CCCCCCCCC(=O)O`, the “odorant receptor agonist call” value is reported as “active”.
`C=CC(=C)CCC=C(C)CCC=C(C)C` was tested, and the “odorant receptor agonist call” value was “inactive”.
`CC1CCC(C(C)C)C(=O)C1` (centres undefined) was tested, and the “odorant receptor agonist call” value was “inactive”.
`CC(=O)C=CC1=C(C)CCCC1(C)C` was tested, and the “odorant receptor agonist call” value was “inactive”.
In the case of `CCC=CCCCCC=O`, the “odorant receptor agonist call” value is reported as “inactive”.
`CC(CC=O)CCCC(C)(C)O` (centres undefined) was tested, and the “odorant receptor agonist call” value was “inactive”.
In the case of `CCCCCC=CCCC=O`, the “odorant receptor agonist call” value is reported as “inactive”.
For `CCCCCCC(C=O)=Cc1ccccc1`, the “odorant receptor agonist call” value was “inactive”.
With `CCSSCC` the “odorant receptor agonist call” value was “inactive”.
In the case of `COc1ccccc1`, the “odorant receptor agonist call” value is reported as “inactive”.
With `CC1CC=CCCCCCCCCCC(=O)C1` (centres undefined) the “odorant receptor agonist call” value was “inactive”.
For `CC(C)CS`, the “odorant receptor agonist call” value was “inactive”.
For `CC(C)CCN`, the “odorant receptor agonist call” value was “inactive”.
In the case of `CC(C)=C1CCC(C)CC1=O` (centres undefined), the “odorant receptor agonist call” value is reported as “inactive”.
With `CCCCCCC(C)O` (centres undefined) the “odorant receptor agonist call” value was “inactive”.
With `CCCCCCC(=O)OCCCC` the “odorant receptor agonist call” value was “inactive”.
With `CCCCCCCCCC=CC=O` the “odorant receptor agonist call” value was “inactive”.
`CC(=O)OCc1ccc2c(c1)OCO2` was tested, and the “odorant receptor agonist call” value was “inactive”.
For `C=C(CC)CCCC(C)(C)O`, the “odorant receptor agonist call” value was “inactive”.
With `CSSSC` the “odorant receptor agonist call” value was “inactive”.
In the case of `OCCc1ccccc1`, the “odorant receptor agonist call” value is reported as “inactive”.
`CCC(C)O` (centres undefined) was tested, and the “odorant receptor agonist call” value was “inactive”.
In the case of `OCCCCCCCCCO`, the “odorant receptor agonist call” value is reported as “inactive”.
For `O=C(O)CCCCCBr`, the “odorant receptor agonist call” value was “inactive”.
`C=CC(=O)CCCCC` was tested, and the “odorant receptor agonist call” value was “inactive”.
With `C=C(C)C1CCC2(C)OC2C1` (centres undefined) the “odorant receptor agonist call” value was “inactive”.
`c1ccc2ncccc2c1` was tested, and the “odorant receptor agonist call” value was “inactive”.
In the case of `CCCC=O`, the “odorant receptor agonist call” value is reported as “inactive”.

Reference: the M2OR odorant receptor database
